ChEMBL document CHEMBL1909641, “Rational design of 2-pyrrolinones as inhibitors of HIV-1 integrase” (Bioorg Med Chem Lett, 2011)

Tests used:
[1] = target: T1, Human immunodeficiency virus type 1 integrase (Human immunodeficiency virus 1, UniProt Q7ZJM1); test: Inhibition of HIV1 integrase-mediated 3' processing of viral DNA after 30 mins by PAGE
[2] = target: T1, Human immunodeficiency virus type 1 integrase; test: Inhibition of HIV1 integrase-mediated single strand tansfer of viral DNA after 30 mins by PAGE
[3] = system: Human immunodeficiency virus 1; test: Antiviral activity against HIV1 pNL4.3 infected in human TZM-bl cells by luciferase reporter gene assay; type: functional, organism-based
[4] = Cytotoxicity against human TZM-bl cells infected with HIV1 pNL4.3; type: cell-based
Procedure, shortened: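 CC50 is the cytostatic concentration required to kill 50% of TZM-bl cells.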

[5] = Selectivity index, ratio of CC50 against human TZM-bl cells to EC50 for inhibition of HIV1 integrase activity in TZM-bl cells infected with HIV1 pNL4.3; type: toxicity, cell-based; details: read-out: Ratio CC50/EC50
Procedure, shortened: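 SI is calculated as the CC50 in TZM-bl cells divided by the antiviral EC50.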

T1 sequence (Q7ZJM1 whole entry): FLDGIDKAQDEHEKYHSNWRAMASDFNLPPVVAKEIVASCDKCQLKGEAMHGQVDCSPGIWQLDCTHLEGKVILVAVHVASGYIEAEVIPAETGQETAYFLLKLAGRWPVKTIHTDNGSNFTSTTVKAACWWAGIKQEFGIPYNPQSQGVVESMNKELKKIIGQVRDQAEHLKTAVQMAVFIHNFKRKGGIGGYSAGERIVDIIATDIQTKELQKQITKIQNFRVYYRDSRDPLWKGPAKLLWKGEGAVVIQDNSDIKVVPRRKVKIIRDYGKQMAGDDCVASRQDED

SMILES | IC50 [1] [µM] | IC50 [2] [µM] | EC50 ([3]; tzm-bl) | EC50 ([3]; Human immunodeficiency virus 1, pNL4.3, TZM-bl, read-out: EC50) [µM] | CC50 [4] [µM] | selectivity ratio [5]
CN1C(=O)C(O)=C(C(=O)c2ccccc2)C1c1ccc([N+](=O)[O-])cc1 (stereo not given) | > 100 | > 100 | – | – | – | –
CN1C(=O)C(O)=C(C(=O)c2ccccc2)C1c1cccc(Cl)c1 (stereo not given) | > 100 | > 100 | – | – | – | –
COc1ccc(CCN2C(=O)C(O)=C(C(=O)c3ccccc3)C2c2ccc(O)cc2)cc1 (stereo not given) | > 100 | 100 | Not Active | – | 459 | –
CN1C(=O)C(O)=C(C(=O)c2ccccn2)C1c1cccc(Cl)c1 (stereo not given) | > 100 | > 100 | – | – | – | –
CC(C)CN1C(=O)C(O)=C(C(=O)c2ccccc2)C1c1ccccc1 (stereo not given) | > 100 | > 100 | – | – | – | –

These reach a lower IC50 [1]. Values come first.

IC50 [1] [µM] | IC50 [2] [µM] | EC50 ([3]; tzm-bl) | EC50 ([3]; Human immunodeficiency virus 1, pNL4.3, TZM-bl, read-out: EC50) [µM] | SMILES | CC50 [4] [µM] | selectivity ratio [5]
89 | 44 | Not Active | – | O=C(C1=C(O)C(=O)N(c2ccccc2)C1c1ccc([N+](=O)[O-])cc1)c1ccccc1 (stereo not given) | 790 | –
80 | 45 | Not Active | – | COc1ccc(CCN2C(=O)C(O)=C(C(=O)c3ccccc3)C2c2ccccc2)cc1 (stereo not given) | 830 | –
77 | 40 | – | 0.317 | COc1ccc(CCN2C(=O)C(O)=C(C(=O)c3ccccn3)C2c2cccc(Cl)c2)cc1 (stereo not given) | 26.6 | 83.7
